Common to all, as to assay type: functional, cell-based
For assay [1], the system named is K562. The assay is described as follows: Cytotoxicity against multidrug-resistant human K562 cells after 48 hrs by MTT assay. The following applies: K562, 48 h. In short, it runs like this:
(§1)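 Cell lines sourced from Shanghai Institute of Pharmaceutical Industry; K562R is a multidrug-resistant subline. Cells exposed to compound for 48 h, then MTT in RPMI-1640 added with a further 4 h at 37 °C. Formazan dissolved in DMSO, absorbance read at 570 nm. Triplicate wells in three independent experiments. IC50 (50% inhibition of viability) from dose-effect analysis, reported as mean of three experiments.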
On the technique in general: Tetrazolium dyes change colour on reduction, which living cells bring about.

The subject of the next assay is A549. Kind of assay: Cytotoxicity against human A549 cells after 48 hrs by MTT assay. The conditions noted are these: A549, 48 h. In short, it runs like this:
as §1

A further assay relates to HCT-116. The assay is described as follows: Cytotoxicity against human HCT116 cells after 48 hrs by MTT assay. The conditions noted are these: HCT-116, 48 h. In short, it runs like this: as §1
The nature of assay [2]: Cytotoxicity against human SGC cells after 48 hrs by MTT assay. In outline: as §1
The subject of a further assay is MCF7. Kind of assay: Cytotoxicity against human MCF7 cells after 48 hrs by MTT assay. The following applies: MCF7, 48 h. In outline: as §1
Assay [3] relates to K562. The assay is described as follows: Cytotoxicity against human K562 cells after 48 hrs by MTT assay. The conditions noted are these: K562, 48 h. In outline:
as §1

For `CCn1c2ccncc2c2cc(NC(=O)c3ccc(OC)cc3)ccc21`, the IC50 in the assay on K562 [1] was determined as 5.15 µM; in the assay on A549, 72 µM; in the assay on HCT-116, 50.7 µM; in assay [2] it was 21.3 µM; in the assay on MCF7 it was 4.92 µM; in the assay with K562 [3] (read-out: IC50) it was 11.3 µM. Also, the IC50 with K562 [3] (read-out: pIC50 (converted)) was 11.3 µM.

Regarding `O=S(=O)(Oc1ccccc1)c1ccc2[nH]c3ccncc3c2c1`, the IC50 with K562 [1] was 48.9 µM; in the assay with A549, greater than 100 µM; in the assay with HCT-116, 45.2 µM; in assay [2], greater than 100 µM; in the assay on MCF7, 38.6 µM; in the assay with K562 [3] (read-out: IC50) it was 77.4 µM. Moreover, in the assay on K562 [3] (read-out: pIC50 (converted)), the IC50 is 77.4 µM.

With `CCn1c2ccncc2c2cc(NC(=O)c3ccccc3O)ccc21`, the IC50 in the assay with K562 [1] is 22.9 µM; in the assay on A549, greater than 100 µM; in the assay with HCT-116, greater than 100 µM; in assay [2] it was 19.2 µM; with MCF7, 20.9 µM; with K562 [3] (read-out: IC50), 12.7 µM. In the assay with K562 [3] (read-out: pIC50 (converted)), the IC50 was 12.7 µM.

As to `COc1cc(NS(=O)(=O)c2ccc3[nH]c4ccncc4c3c2)cc(OC)c1OC`, the IC50 in the assay on K562 [1] was 73.4 µM; in the assay with A549 it was 48.2 µM; in the assay with HCT-116, 16.9 µM; in assay [2], greater than 100 µM; with MCF7 it was 19.2 µM; in the assay with K562 [3] (read-out: IC50), 11.3 µM. Moreover, the IC50 in the assay on K562 [3] (read-out: pIC50 (converted)) is 11.3 µM.

`CCN(c1cc(OC)c(OC)c(OC)c1)S(=O)(=O)c1ccc2c(c1)c1cnccc1n2CC`: the IC50 stood at 3.02 µM in the assay on K562 [1]; 33.9 µM in the assay on A549; 10.2 µM in the assay with HCT-116; 13.8 µM in assay [2]; 2.07 µM in the assay on MCF7; 1.02 µM with K562 [3] (read-out: IC50). Moreover, the IC50 with K562 [3] (read-out: pIC50 (converted)) is 1.02 µM.

In the case of `CCN(c1cc(OC)c(OC)c(OC)c1)S(=O)(=O)c1ccc2c(c1)c1c[n+](CC)ccc1n2CC`, the IC50 (in the assay on K562 [1]; with A549; in the assay with HCT-116; in assay [2]; in the assay on MCF7; with K562 [3] (read-out: IC50)) was greater than 100 µM in each case.

In the case of `CCn1c2ccncc2c2cc(NC(=O)c3cccnc3)ccc21`, the IC50 in the assay on K562 [1] was determined as 40.6 µM; with A549, 73.5 µM; in the assay with HCT-116 it was 87.2 µM; in assay [2], 50.9 µM; in the assay with MCF7, 18.1 µM; in the assay with K562 [3] (read-out: IC50), 14.5 µM. Moreover, the IC50 in the assay on K562 [3] (read-out: pIC50 (converted)) is 14.5 µM.

For `CCn1c2ccncc2c2cc(NC(=O)c3ccc(Br)cc3)ccc21`, the IC50 with K562 [1] was 15.6 µM; with A549 it was greater than 100 µM; with HCT-116 it was greater than 100 µM; in assay [2], 71.2 µM; in the assay on MCF7, 11.9 µM; in the assay with K562 [3] (read-out: IC50) it was 13.2 µM. Also, the IC50 in the assay on K562 [3] (read-out: pIC50 (converted)) is 13.2 µM.

Consider `CCn1c2ccncc2c2cc(NC(=O)c3ccc(S(C)(=O)=O)cc3)ccc21`, for which the IC50 in the assay with K562 [1] was 96.6 µM; in the assay on A549, greater than 100 µM; in the assay on HCT-116, greater than 100 µM; in assay [2], 36 µM; in the assay with MCF7, 22.8 µM; in the assay on K562 [3] (read-out: IC50) it was 22.9 µM. Also, in the assay with K562 [3] (read-out: pIC50 (converted)), the IC50 is 22.9 µM.

With `CCn1c2ccncc2c2cc(NC(=O)c3ccccc3Cl)ccc21`, the IC50 is 22.9 µM in the assay on K562 [1]; 37.3 µM in the assay with A549; 2.63 µM with HCT-116; 20.8 µM in assay [2]; 6.52 µM in the assay on MCF7; 8.58 µM in the assay with K562 [3] (read-out: IC50). Further, in the assay on K562 [3] (read-out: pIC50 (converted)), the IC50 was 8.57 µM.

As to `O=S(=O)(Oc1ccc(Cl)cc1)c1ccc2[nH]c3ccncc3c2c1`, the IC50 stood at 13.9 µM in the assay with K562 [1]; 47.3 µM in the assay with A549; 32 µM with HCT-116; 39.7 µM in assay [2]; 26.3 µM with MCF7; 20.5 µM with K562 [3] (read-out: IC50). Also, the IC50 in the assay with K562 [3] (read-out: pIC50 (converted)) is 20.5 µM.

As for `CCn1c2ccncc2c2cc(S(=O)(=O)Nc3ccccc3)ccc21`, the IC50 with K562 [1] is greater than 100 µM; in the assay on A549 it was greater than 100 µM; in the assay on HCT-116 it was 13.7 µM; in assay [2] it was 8 µM; with MCF7 it was 0.88 µM; with K562 [3] (read-out: IC50), 20.7 µM. Besides, in the assay on K562 [3] (read-out: pIC50 (converted)), the IC50 was 20.7 µM.

Consider `CCn1c2ccncc2c2cc(NC(=O)c3ccccc3)ccc21`, for which the IC50 in the assay with K562 [1] was 10.6 µM; in the assay with A549, greater than 100 µM; in the assay on HCT-116, greater than 100 µM; in assay [2], 26.5 µM; in the assay with MCF7, 11.8 µM; in the assay with K562 [3] (read-out: IC50), 26.2 µM. For the same compound, in the assay with K562 [3] (read-out: pIC50 (converted)), the IC50 is 26.2 µM.

Take `CCn1c2ccncc2c2cc(NC(=O)c3cc(OC)c(OC)c(OC)c3)ccc21`: the IC50 with A549 is 15.9 µM; in assay [2], 16.1 µM; with K562 [3] (read-out: IC50), 13.6 µM; in the assay on K562 [3] (read-out: pIC50 (converted)), 13.6 µM.

`COc1ccc(OS(=O)(=O)c2ccc3[nH]c4ccncc4c3c2)cc1`: the IC50 in the assay on K562 [1] was 5.7 µM; in the assay on A549, 22.6 µM; with HCT-116, 23.9 µM; in assay [2], 21.4 µM; in the assay on MCF7 it was 16 µM; in the assay on K562 [3] (read-out: IC50), 6.6 µM. Moreover, in the assay on K562 [3] (read-out: pIC50 (converted)), the IC50 is 6.61 µM.

In the case of `O=[N+]([O-])c1ccc(OS(=O)(=O)c2ccc3[nH]c4ccncc4c3c2)cc1`, the IC50 in the assay on K562 [1] is 8.34 µM; with A549, 17.5 µM; in the assay on HCT-116, 21 µM; in assay [2], 7.15 µM; with MCF7, 10.8 µM; with K562 [3] (read-out: IC50), 27.9 µM. In the assay on K562 [3] (read-out: pIC50 (converted)), the IC50 was 27.9 µM.

As to `Nc1ccc(OS(=O)(=O)c2ccc3[nH]c4ccncc4c3c2)cc1`, the IC50 turned out to be 5.95 µM in the assay on K562 [1]; 10.1 µM in the assay with A549; 20.9 µM in the assay on HCT-116; 2.12 µM in assay [2]; 16.6 µM with MCF7; 18.4 µM in the assay with K562 [3] (read-out: IC50). Moreover, in the assay with K562 [3] (read-out: pIC50 (converted)), the IC50 is 18.5 µM.

As to `O=S(=O)(Oc1cccc2ccccc12)c1ccc2[nH]c3ccncc3c2c1`, the IC50 with K562 [1] stood at 10.7 µM; in the assay on A549, 33.4 µM; with HCT-116, 39.4 µM; in assay [2] it was 23.3 µM; in the assay with MCF7 it was 14.3 µM; in the assay with K562 [3] (read-out: IC50), 25.9 µM. The IC50 in the assay on K562 [3] (read-out: pIC50 (converted)) is 25.9 µM.

Regarding `CCn1c2ccncc2c2cc(S(=O)(=O)Nc3ccncc3)ccc21`, the IC50 (in the assay on K562 [1]; with A549; with HCT-116; in assay [2]; with MCF7; in the assay with K562 [3] (read-out: IC50)) was greater than 100 µM throughout.

Regarding `CCn1c2ccncc2c2cc(S(=O)(=O)Nc3ccc4c(ccn4C)c3)ccc21`, the IC50 with K562 [1] stood at 16.8 µM; in the assay on A549 it was 73.5 µM; in the assay with HCT-116, 23.2 µM; in assay [2], 73.2 µM; in the assay with MCF7 it was 4.99 µM; in the assay on K562 [3] (read-out: IC50) it was 12.2 µM. Further, in the assay with K562 [3] (read-out: pIC50 (converted)), the IC50 was 12.2 µM.

Take `CCn1c2ccncc2c2cc(S(=O)(=O)Nc3cc(OC)c(OC)c(OC)c3)ccc21`: the IC50 is greater than 100 µM in the assay with K562 [1]; greater than 100 µM with A549; 32.3 µM in the assay on HCT-116; greater than 100 µM in assay [2]; 5.8 µM in the assay on MCF7; 6.09 µM in the assay with K562 [3] (read-out: IC50). In addition, the IC50 in the assay on K562 [3] (read-out: pIC50 (converted)) is 6.1 µM.

In the case of `O=S(=O)(Oc1cccc(Cl)c1)c1ccc2[nH]c3ccncc3c2c1`, the IC50 in the assay on K562 [1] amounted to 8.42 µM; with A549, 43.6 µM; with HCT-116 it was 42.7 µM; in assay [2], 5.82 µM; in the assay with MCF7, 47.5 µM; in the assay with K562 [3] (read-out: IC50) it was 13.2 µM. Besides, the IC50 with K562 [3] (read-out: pIC50 (converted)) was 13.2 µM.

Take `COc1cc(OS(=O)(=O)c2ccc3[nH]c4ccncc4c3c2)cc(OC)c1OC`: the IC50 with K562 [1] was 2.62 µM; in the assay on HCT-116, 0.77 µM; in assay [2], 0.15 µM; with MCF7, 0.86 µM; in the assay with K562 [3] (read-out: IC50) it was 4.5 µM; in the assay on K562 [3] (read-out: pIC50 (converted)), 4.5 µM.

In the case of `COc1ccccc1OS(=O)(=O)c1ccc2[nH]c3ccncc3c2c1`, the IC50 in the assay on K562 [1] came out at 15.3 µM; in the assay on A549, 32 µM; with HCT-116, 64.1 µM; in assay [2] it was 54.3 µM; in the assay with MCF7, 24.7 µM; in the assay on K562 [3] (read-out: IC50), 14.1 µM. Also, the IC50 with K562 [3] (read-out: pIC50 (converted)) is 14.1 µM.

Take `O=S(=O)(Nc1cccc2ncccc12)c1ccc2[nH]c3ccncc3c2c1`: the IC50 in the assay with K562 [1] is 18.5 µM; in the assay on A549, 22.8 µM; with HCT-116 it was 30.8 µM; in assay [2], 95.4 µM; in the assay on MCF7 it was 23.7 µM; in the assay with K562 [3] (read-out: IC50), 12.7 µM. For the same compound, the IC50 in the assay with K562 [3] (read-out: pIC50 (converted)) was 12.7 µM.

These data come from ChEMBL document CHEMBL1138624, “Design, synthesis, and quantitative structure-activity relationship of cytotoxic gamma-carboline derivatives” (Bioorg Med Chem, 2009).
